Experimental data published in ChEMBL document CHEMBL2069298, “Putative mycobacterial efflux inhibitors from the seeds of Aframomum melegueta” (J Nat Prod, 2012).
Converted amounts (≈) assume the structure as drawn.

Experiments:
[1] = system: Mycolicibacterium smegmatis MC2 155; experiment: Inhibition of Multidrug resistance efflux pump in Mycobacterium smegmatis str. MC2 155 ATCC 700084 assessed as increase in normalized ethidium bromide fluorescence efflux at 0.5 MIC level by fluorimetric assay (reference value: 0.581 +/- 0.051 ratio)
Procedure, shortened: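 Cells grown in 7H9 T ADC at 37 °C and loaded with 4 mg/L EtBr plus 256 mg/L verapamil. EtBr efflux followed fluorometrically in a microtiter plate with compounds at half their 7H9 T ADC MIC. Normalized fluorescence is the mean of the last 10 min of four assays, compared with the EtBr control.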

[2] = system: Mycolicibacterium smegmatis MC2 155; experiment: Inhibition of Multidrug resistance efflux pump in Mycobacterium smegmatis str. MC2 155 ATCC 700084 assessed as reduction in isoniazid bromide MIC presence of test compound at 64 mg/L
Procedure, shortened: (§1)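 Broth dilution in MHB with strain mc2 155 from blood agar. Modulator at half its MHB MIC was included in the medium while the antibiotic or EtBr was serially diluted. Inoculum 5 × 10^5 cfu/mL. MTT read-out after 72 h at 37 °C. Value is the fold change in MIC.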

[3] = system: Mycolicibacterium smegmatis; experiment: Antimicrobial activity against Mycobacterium smegmatis str. MC2 155 ATCC 700084 incubated for 72 hrs in Mueller-Hinton broth medium by MTT assay; type: functional; settings: MC2 155 ATCC 700084, 72 h
Procedure, shortened: (§2)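 M. smegmatis mc2 155 grown on Columbia blood agar with 5% horse blood at 37 °C. Compounds in DMSO, serially diluted in Mueller-Hinton broth or 7H9 T ADC. Inoculum set to McFarland 0.5, then 5 × 10^5 cfu/mL, mixed 1:1 with the dilutions. Read with MTT after 72 h at 37 °C. MIC is the lowest concentration inhibiting growth.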

[4] = system: Mycolicibacterium smegmatis MC2 155; experiment: Inhibition of Multidrug resistance efflux pump in Mycobacterium smegmatis str. MC2 155 ATCC 700084 assessed as reduction in rifampicin bromide MIC presence of test compound at 64 mg/L; procedure, shortened: as §1
[5] = system: Mycolicibacterium smegmatis MC2 155; experiment: Inhibition of Multidrug resistance efflux pump in Mycobacterium smegmatis str. MC2 155 ATCC 700084 assessed as reduction in ethambutol bromide MIC presence of test compound at 64 mg/L; procedure, shortened: as §1
[6] = system: Mycolicibacterium smegmatis; experiment: Antimicrobial activity against Mycobacterium smegmatis str. MC2 155 ATCC 700084 incubated for 72 hrs in 7H9 T medium supplemented with 10% Middlebrook ADC enrichment by MTT assay; type: functional; settings: MC2 155 ATCC 700084, 72 h; procedure, shortened: as §2
[7] = system: Mycolicibacterium smegmatis MC2 155; experiment: Inhibition of Multidrug resistance efflux pump in Mycobacterium smegmatis str. MC2 155 ATCC 700084 assessed as reduction in ciprofloxacin bromide MIC presence of test compound at 64 mg/L; procedure, shortened: as §1
[8] = system: Mycolicibacterium smegmatis MC2 155; experiment: Inhibition of Multidrug resistance efflux pump in Mycobacterium smegmatis str. MC2 155 ATCC 700084 assessed as fractional inhibitory concentration index in presence of ethidium bromide
Procedure, shortened: (§3)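 Combination testing in MHB broth dilution against mc2 155. Either the modulator or the antibiotic (EtBr or rifampicin) was held in the medium while the partner was serially diluted. 5 × 10^5 cfu/mL inoculum, MTT read-out after 72 h at 37 °C. Fractional inhibitory concentration index derived from the combined MICs.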

[9] = system: Mycolicibacterium smegmatis MC2 155; experiment: Inhibition of Multidrug resistance efflux pump in Mycobacterium smegmatis str. MC2 155 ATCC 700084 assessed as reduction in ethidium bromide MIC presence of test compound at 64 mg/L; procedure, shortened: as §1
[10] = system: Mycolicibacterium smegmatis MC2 155; experiment: Inhibition of Multidrug resistance efflux pump in Mycobacterium smegmatis str. MC2 155 ATCC 700084 assessed as increase in relative ethidium bromide fluorescence accumulation at 0.5 MIC level by fluorimetric assay (reference value: 6057.1 +/- 508.6 RFU)
Procedure, shortened: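 Cells grown in 7H9 T with 10% ADC at 37 °C. Compounds at half their 7H9 T ADC MIC, with 0.5 mg/L EtBr and 0.4% glucose at 37 °C. Fluorescence tracked in a microtiter plate until steady state. Relative fluorescence is the mean of the last 10 min of four assays, compared with the EtBr-only control.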

[11] = system: Mycolicibacterium smegmatis MC2 155; experiment: Inhibition of Multidrug resistance efflux pump in Mycobacterium smegmatis str. MC2 155 ATCC 700084 assessed as fractional inhibitory concentration index in presence of rifampicin; procedure, shortened: as §3
[12] = system: Mycolicibacterium smegmatis MC2 155; experiment: Inhibition of Multidrug resistance efflux pump in Mycobacterium smegmatis str. MC2 155 ATCC 700084 assessed as reduction in rifampicin bromide MIC presence of test compound at 16 mg/L; procedure, shortened: as §1
[13] = system: Mycolicibacterium smegmatis MC2 155; experiment: Inhibition of Multidrug resistance efflux pump in Mycobacterium smegmatis str. MC2 155 ATCC 700084 assessed as reduction in isoniazid bromide MIC presence of test compound at 16 mg/L; procedure, shortened: as §1
[14] = system: Mycolicibacterium smegmatis MC2 155; experiment: Inhibition of Multidrug resistance efflux pump in Mycobacterium smegmatis str. MC2 155 ATCC 700084 assessed as reduction in ciprofloxacin bromide MIC presence of test compound at 16 mg/L; procedure, shortened: as §1
[15] = system: Mycolicibacterium smegmatis MC2 155; experiment: Inhibition of Multidrug resistance efflux pump in Mycobacterium smegmatis str. MC2 155 ATCC 700084 assessed as reduction in ethidium bromide MIC presence of test compound at 16 mg/L; procedure, shortened: as §1
[16] = system: Mycolicibacterium smegmatis MC2 155; experiment: Inhibition of Multidrug resistance efflux pump in Mycobacterium smegmatis str. MC2 155 ATCC 700084 assessed as reduction in ethambutol bromide MIC presence of test compound at 16 mg/L; procedure, shortened: as §1
[17] = (§4) Inhibition of Multidrug resistance efflux pump in Mycobacterium smegmatis str. MC2 155 ATCC 700084 assessed as increase in normalized ethidium bromide fluorescence efflux at 0.5 MIC level by fluorimetric assay; set-up: species or system Mycolicibacterium smegmatis MC2 155
[18] = system: Mycolicibacterium smegmatis MC2 155; experiment: as §4
[19] = system: Mycolicibacterium smegmatis MC2 155; experiment: Inhibition of Multidrug resistance efflux pump in Mycobacterium smegmatis str. MC2 155 ATCC 700084 assessed as reduction in rifampicin bromide MIC presence of test compound at 32 mg/L; procedure, shortened: as §1
[20] = system: Mycolicibacterium smegmatis MC2 155; experiment: Inhibition of Multidrug resistance efflux pump in Mycobacterium smegmatis str. MC2 155 ATCC 700084 assessed as reduction in ciprofloxacin bromide MIC presence of test compound at 32 mg/L; procedure, shortened: as §1
[21] = system: Mycolicibacterium smegmatis MC2 155; experiment: Inhibition of Multidrug resistance efflux pump in Mycobacterium smegmatis str. MC2 155 ATCC 700084 assessed as reduction in ethidium bromide MIC presence of test compound at 32 mg/L; procedure, shortened: as §1
[22] = system: Mycolicibacterium smegmatis MC2 155; experiment: Inhibition of Multidrug resistance efflux pump in Mycobacterium smegmatis str. MC2 155 ATCC 700084 assessed as reduction in isoniazid bromide MIC presence of test compound at 32 mg/L; procedure, shortened: as §1
[23] = system: Mycolicibacterium smegmatis MC2 155; experiment: Inhibition of Multidrug resistance efflux pump in Mycobacterium smegmatis str. MC2 155 ATCC 700084 assessed as reduction in ethambutol bromide MIC presence of test compound at 32 mg/L; procedure, shortened: as §1

Structure (SMILES) | Ratio [1] | fold change (FC) [2] | MIC [3] [µg/mL] | fold change (FC) [4] | fold change (FC) [5] | MIC [6] [µg/mL] | fold change (FC) [7] | fractional inhibitory concentration index (FICI) [8] | fold change (FC) [9] | RFU [10] | fractional inhibitory concentration index (FICI) [11] | fold change (FC) [12] | fold change (FC) [13] | fold change (FC) [14] | fold change (FC) [15] | fold change (FC) [16] | IC50 [17] [µM] | further results
CCCCC[C@H](O)CC(=O)CCc1ccc(OC)c(OC)c1 | 0.746 | 1 | ≥ 128 | 1 | 1 | ≥ 128 | 1 | 0.63 | 2 | 11800 | 2 |  |  |  |  |  |  | 
CCCCC[C@H](O)C[C@H](O)CCc1ccc(O)c(OC)c1 |  | 1 | ≥ 128 | 1 | 1 | ≥ 128 | 1 | 1 | 2 |  | 2 |  |  |  |  |  |  | 
CCCCCCCC(O)CCc1ccc(O)c(OC)c1 (racemic) | 0.792 |  | 32 (≈ 114 µM) |  |  | 128 (≈ 456 µM) |  | 0.38 |  | 24700 | 0.75 | 4 | 1 | 2 | 4 | 2 | 69.2 | 
CCCCC[C@H](O)CC(=O)CCc1ccc(O)c(OC)c1 [GINGEROL] |  | 1 | ≥ 128 | 1 | 1 | ≥ 128 | 1 | 1 | 2 |  | 2 |  |  |  |  |  |  | 
CCCCCCCC(=O)CCc1ccc(O)c(OC)c1 | 0.793 |  | 32 (≈ 115 µM) |  |  | ≥ 128 |  | 0.25 |  | 24600 | 0.5 | 4 | 4 | 1 | 8 | 1 | 63.6 | inhibition [18]: Dose-dependent effect
CCCCCCC[C@H](O)CC(=O)CCc1ccc(O)c(OC)c1 | 0.795 |  | 64 (≈ 198 µM) |  |  | ≥ 128 |  | 0.19 |  | 21900 | 1 |  |  |  |  |  | 83.1 | fold change (FC) [19]: 2; fold change (FC) [20]: 2; fold change (FC) [21]: 8; fold change (FC) [22]: 2; fold change (FC) [23]: 2
CCCCCC(=O)CC(=O)CCc1ccc(O)c(OC)c1 | 0.789 | 2 | 128 (≈ 438 µM) | 4 | 1 | ≥ 128 | 2 | 0.25 | 8 | 17800 | 0.5 |  |  |  |  |  |  | 
CCCCc1ccc(CCc2ccc(O)c(OC)c2)o1 | 0.778 |  | 32 (≈ 117 µM) |  |  | ≥ 128 |  | 0.19 |  | 17200 | 0.19 | 16 | 4 | 2 | 8 | 2 |  | 
CCCCC[C@H](O)C[C@@H](O)CCc1ccc(O)c(OC)c1 |  | 1 | ≥ 128 | 1 | 1 | ≥ 128 | 1 | 1 | 2 |  | 2 |  |  |  |  |  |  | 
